Data published in ChEMBL document CHEMBL3124806, “Imidazopyridine-fused [1,3]-diazepinones: synthesis and antiproliferative activity” (Eur J Med Chem, 2014).

Tests used:
Ovis aries = organism: Ovis aries; experiment: Inhibition of sheep brain tubulin polymerization at 100 uM after 40 mins by DAPI staining-based fluorescence assay
Outline: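 Microtubular protein was purified from sheep brain by two assembly/disassembly cycles (37 °C/0 °C) in MES buffer (100 mM MES pH 6.6, 1 mM EGTA, 0.5 mM MgCl₂). Compound in DMSO was added to 10 µM tubulin with 10 µM DAPI and incubated 40 min at RT. GTP (1 mM) was then added, and assembly was followed by DAPI fluorescence at 37 °C.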

MDA-MB-468 = experiment: Cytotoxicity against human MDA-MB-468 cells assessed as cell growth at 10 uM after 48 hrs by SRB assay relative to untreated control; format: functional; settings: MDA-MB-468, 48 h, read-out: Activity
Outline: (§1)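 NCI-60 one-dose screen: each agent added at 10 µM, cultures incubated 48 h. Endpoint by sulforhodamine B protein-binding dye read spectrophotometrically; growth expressed as percent of untreated control cells.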

T47D = experiment: Cytotoxicity against human T47D cells assessed as cell growth at 10 uM after 48 hrs by SRB assay relative to untreated control; format: functional; settings: read-out: Activity
Outline: (§2)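 NCI-60 single-dose screen. Compounds were added to the cultures at 10 μM and incubated for 48 h. The end point was sulforhodamine B protein staining read spectrophotometrically. Growth is reported as percent of untreated control cells.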

MCF7 = experiment: Cytotoxicity against human MCF7 cells assessed as cell growth at 10 uM after 48 hrs by SRB assay relative to untreated control; format: functional; settings: MCF7, 48 h, read-out: Activity
Outline: (§3)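 NCI-60 panel screen at a single concentration of 10 μM with 48 h incubation. Cell density measured by sulforhodamine B protein-binding dye and read spectrophotometrically. Growth expressed as percent of untreated control cells.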

DU-145 = experiment: Cytotoxicity against human DU145 cells assessed as cell growth at 10 uM after 48 hrs by SRB assay relative to untreated control; format: functional; settings: DU-145, 48 h, read-out: Activity; outline: as §3
[1] = Cytotoxicity against human UO31 cells assessed as cell growth at 10 uM after 48 hrs by SRB assay relative to untreated control; format: functional; settings: UO-31, 48 h, read-out: Activity; outline: as §2
TK-10 = experiment: Cytotoxicity against human TK10 cells assessed as cell growth at 10 uM after 48 hrs by SRB assay relative to untreated control; format: functional; settings: TK-10, 48 h, read-out: Activity; outline: as §2
SN12C = experiment: Cytotoxicity against human SN12C cells assessed as cell growth at 10 uM after 48 hrs by SRB assay relative to untreated control; format: functional; settings: read-out: Activity; outline: as §2
ACHN = experiment: Cytotoxicity against human ACHN cells assessed as cell growth at 10 uM after 48 hrs by SRB assay relative to untreated control; format: functional; settings: read-out: Activity; outline: as §3
A498 = experiment: Cytotoxicity against human A498 cells assessed as cell growth at 10 uM after 48 hrs by SRB assay relative to untreated control; format: functional; settings: A498, 48 h, read-out: Activity; outline: as §3
786-0 = experiment: Cytotoxicity against human […] cells assessed as cell growth at 10 uM after 48 hrs by SRB assay relative to untreated control; format: functional; settings: 786-0, 48 h, read-out: Activity; outline: as §3
OVCAR-3 = experiment: Cytotoxicity against human OVCAR3 cells assessed as cell growth at 10 uM after 48 hrs by SRB assay relative to untreated control; format: functional; settings: OVCAR-3, 48 h, read-out: Activity; outline: as §1
[2] = Cytotoxicity against human UACC257 cells assessed as cell growth at 10 uM after 48 hrs by SRB assay relative to untreated control; format: functional; settings: UACC-257, 48 h, read-out: Activity; outline: as §2
SK-MEL-28 = experiment: Cytotoxicity against human SK-MEL-28 cells assessed as cell growth at 10 uM after 48 hrs by SRB assay relative to untreated control; format: functional; settings: SK-MEL-28, 48 h, read-out: Activity; outline: as §2
SK-MEL-2 = experiment: Cytotoxicity against human SK-MEL-2 cells assessed as cell growth at 10 uM after 48 hrs by SRB assay relative to untreated control; format: functional; settings: SK-MEL-2, 48 h, read-out: Activity; outline: as §1
M14 = experiment: Cytotoxicity against human M14 cells assessed as cell growth at 10 uM after 48 hrs by SRB assay relative to untreated control; format: functional; settings: M14, 48 h, read-out: Activity; outline: as §3
SNB-19 = experiment: Cytotoxicity against human SNB19 cells assessed as cell growth at 10 uM after 48 hrs by SRB assay relative to untreated control; format: functional; settings: SNB-19, 48 h, read-out: Activity; outline: as §2
SF-268 = experiment: Cytotoxicity against human SF268 cells assessed as cell growth at 10 uM after 48 hrs by SRB assay relative to untreated control; format: functional; settings: SF-268, 48 h, read-out: Activity; outline: as §1
KM12 = experiment: Cytotoxicity against human KM12 cells assessed as cell growth at 10 uM after 48 hrs by SRB assay relative to untreated control; format: functional; settings: KM12, 48 h, read-out: Activity; outline: as §3
HCT-15 = experiment: Cytotoxicity against human HCT15 cells assessed as cell growth at 10 uM after 48 hrs by SRB assay relative to untreated control; format: functional; settings: HCT-15, 48 h, read-out: Activity; outline: as §3
HCT-116 = experiment: Cytotoxicity against human HCT116 cells assessed as cell growth at 10 uM after 48 hrs by SRB assay relative to untreated control; format: functional; settings: HCT-116, 48 h, read-out: Activity; outline: as §3
HCC 2998 = experiment: Cytotoxicity against human HCC2998 cells assessed as cell growth at 10 uM after 48 hrs by SRB assay relative to untreated control; format: functional; settings: HCC 2998, 48 h, read-out: Activity; outline: as §3
COLO 205 = experiment: Cytotoxicity against human COLO205 cells assessed as cell growth at 10 uM after 48 hrs by SRB assay relative to untreated control; format: functional; settings: COLO 205, 48 h, read-out: Activity; outline: as §3
NCI-H460 = experiment: Cytotoxicity against human NCI-H460 cells assessed as cell growth at 10 uM after 48 hrs by SRB assay relative to untreated control; format: functional; settings: NCI-H460, 48 h, read-out: Activity; outline: as §1
A549 = experiment: Cytotoxicity against human A549 cells assessed as cell growth at 10 uM after 48 hrs by SRB assay relative to untreated control; format: functional; settings: A549, 48 h, read-out: Activity; outline: as §3
SR = experiment: Cytotoxicity against human SR cells assessed as cell growth at 10 uM after 48 hrs by SRB assay relative to untreated control; format: functional; settings: read-out: Activity; outline: as §2
MOLT-4 = experiment: Cytotoxicity against human MOLT4 cells assessed as cell growth at 10 uM after 48 hrs by SRB assay relative to untreated control; format: functional; settings: MOLT-4, 48 h, read-out: Activity; outline: as §1
K562 = experiment: Cytotoxicity against human K562 cells assessed as cell growth at 10 uM after 48 hrs by SRB assay relative to untreated control; format: functional; settings: K562, 48 h, read-out: Activity; outline: as §3
HL-60(TB) = experiment: Cytotoxicity against human HL-60(TB) cells assessed as cell growth at 10 uM after 48 hrs by SRB assay relative to untreated control; format: functional; settings: HL-60, 48 h, read-out: Activity
Outline: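 NCI-60 human tumour cell line panel; a single 10 µM concentration was added to the cultures and incubated 48 h. Endpoint was sulforhodamine B protein-binding dye read spectrophotometrically, with growth reported as percent of untreated control cells.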

SMILES	inhibition (Ovis aries) [%]	growth at 10 µM (MDA-MB-468) [%]	growth at 10 µM (T47D) [%]	growth at 10 µM (MCF7) [%]	growth at 10 µM (DU-145) [%]	growth at 10 µM [1] [%]	growth at 10 µM (TK-10) [%]	growth at 10 µM (SN12C) [%]	growth at 10 µM (ACHN) [%]	growth at 10 µM (A498) [%]	growth at 10 µM (786-0) [%]	growth at 10 µM (OVCAR-3) [%]	growth at 10 µM [2] [%]	growth at 10 µM (SK-MEL-28) [%]	growth at 10 µM (SK-MEL-2) [%]	growth at 10 µM (M14) [%]	growth at 10 µM (SNB-19) [%]	growth at 10 µM (SF-268) [%]	growth at 10 µM (KM12) [%]	growth at 10 µM (HCT-15) [%]	other results
C[C@H]1NC(c2ccc(Br)cc2)=Nc2nc3ccccn3c2C1=O	26	102	85	65.1	108	51.5	98.3	94.6	94	87.6	89.1	95.9	101	97.5	81.8	99.2	92.5	99.8	102	97.1	growth at 10 µM (HCT-116): 90.2%; growth at 10 µM (HCC 2998): 112%; growth at 10 µM (COLO 205): 106%; growth at 10 µM (NCI-H460): 101%; growth at 10 µM (A549): 99.6%; growth at 10 µM (SR): 77.7%; growth at 10 µM (MOLT-4): 79.7%; growth at 10 µM (K562): 84.8%; growth at 10 µM (HL-60(TB)): 91.1%
C[C@@H]1NC(c2ccccc2)=Nc2nc3ccccn3c2C1=O	7	99.9	92.8	67.2	116	82.5	135	112	97.5	84.6	103	103	121	113	110	99.8	106	103	98.9	104	growth at 10 µM (HCT-116): 98.4%; growth at 10 µM (HCC 2998): 90.9%; growth at 10 µM (COLO 205): 109%; growth at 10 µM (NCI-H460): 104%; growth at 10 µM (A549): 103%; growth at 10 µM (SR): 106%; growth at 10 µM (MOLT-4): 98.2%; growth at 10 µM (K562): 108%; growth at 10 µM (HL-60(TB)): 135%
